According to ChEMBL document CHEMBL1122183, “Enhanced antitumor properties of 3'-(4-morpholinyl) and 3'-(4-methoxy-1-piperidinyl) derivatives of 3'-deaminodaunorubicin” (1982):
“And” between values parts separate entries of the source, which are not always exact repeats. Equal values may be shown once.

Columns and labels:
Nucleic Acid = experiment: Thermal denaturation temperature (Tm) of isolated calf thymus helical DNA was measured; type: functional; settings: Bos taurus
Summary of the method: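 Calf thymus DNA (P) 5.2 × 10^-5 M and drug 5.2 × 10^-6 M in 0.01 M phosphate buffer, pH 7, with EDTA and 5% final Me2SO. ΔTm is Tm of the DNA–drug complex minus Tm of DNA alone. Values <1 are read as insignificant binding.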

L1210 [1] = experiment: Concentration of drug necessary to reduce by 50% the incorporation of tritiated uridine in the RNA of actively growing L1210 cells.; type: functional, Mus musculus; settings: read-out: ED50 (the source's name)
Summary of the method: (§1)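 Actively growing L1210 cells. Drug first dissolved in Me2SO, giving 1% final Me2SO. Incorporation of [3H]thymidine into DNA and [3H]uridine into RNA measured. ED50 is the drug concentration that reduces incorporation by 50%.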

Mus musculus = species on record: Mus musculus; experiment: Percentage rate of O2 consumption by liver microsomes and NADPH in the presence compared to the rate in presence of doxorubicin.; type: functional
Summary of the method: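 Rate of O2 consumption by liver microsomes with NADPH measured with the analogue at a single drug concentration. Expressed as a percentage of the rate obtained with doxorubicin.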

P388 = experiment: Antitumor efficacy at optimal dose of compound was measured against P388 leukemia in mice; type: functional, Mus musculus
Summary of the method: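 Mice inoculated ip with P388 cells on day 0, then dosed on days 5, 9 and 13 across a series of doses, under NCI protocols. % T/C is the ratio of mean survival time of treated to untreated mice ×100; T/C >120 taken as active. Values are averages of two tests, or one test where only one was run.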

L1210 [2] = experiment: Concentration of drug necessary to reduce by 50% the incorporation of tritiated thymidine in the DNA of actively growing L1210 cells; type: functional, Mus musculus; settings: read-out: ED50 (the source's name); summary of the method: as §1

SMILES | ΔTm (Nucleic Acid) [°C] | EC50 (L1210 [1]) | O2 consumption (Mus musculus) [%] | T/C (P388) [%] | EC50 (L1210 [2]) | EC50 (L1210 [1]; Mus musculus, L1210) [nM] | EC50 (L1210 [2]; Mus musculus, L1210) [nM]
COc1cccc2c1C(=O)c1c(O)c3c(c(O)c1C2=O)C[C@@](O)(C(C)=O)C[C@@H]3OC1CC(N2CCOCC2)C(O)C(C)O1 (stereo partly specified) | 6.1 | 100 nM and 14 nM | 25 | 166 | 760 nM and 340 nM |  | 
COc1cccc2c1C(=O)c1c(O)c3c(c(O)c1C2=O)C[C@@](O)(C(C)=O)C[C@@H]3OC1CC(NC2CCOCC2)C(O)C(C)O1 (stereo partly specified) | 4 |  | 68 | 136 |  | 610 | 2000
COc1cccc2c1C(=O)c1c(O)c3c(c(O)c1C2=O)C[C@@](O)(C(C)=O)C[C@@H]3O[C@H]1C[C@H](N)[C@H](O)[C@H](C)O1 [DAUNORUBICIN] |  |  |  | 130 |  | 330 | 660
COc1cccc2c1C(=O)c1c(O)c3c(c(O)c1C2=O)C[C@@](O)(C(C)O)C[C@@H]3O[C@H]1C[C@H](N2CCOCC2)[C@H](O)[C@H](C)O1 (stereo partly specified) | 4.1 |  | 29 | 153 |  | 530 | 2200
COc1cccc2c1C(=O)c1c(O)c3c(c(O)c1C2=O)C[C@@](O)(C(=O)CO)C[C@@H]3O[C@H]1C[C@H](N)[C@H](O)[C@H](C)O1 [DOXORUBICIN] | 13.4 |  | 100 | 160 |  | 580 | 1500
COc1cccc2c1C(=O)c1c(O)c3c(c(O)c1C2=O)C[C@@](O)(C(C)=O)C[C@@H]3OC1CC(N2CCC(OC)CC2)C(O)C(C)O1 (stereo partly specified) | 13.3 |  | 82 | 199 |  | 120 | 630
COc1cccc2c1C(=O)c1c(O)c3c(c(O)c1C2=O)C[C@@](O)(C(C)=O)C[C@@H]3OC1CC(NC2CCCCC2)C(O)C(C)O1 (stereo partly specified) | 0.7 |  | 57 |  |  | 16000 | 64000
COc1cccc2c1C(=O)c1c(O)c3c(c(O)c1C2=O)C[C@@](O)(C(C)=O)C[C@@H]3OC1CC(N2CCCCC2)C(O)C(C)O1 (stereo partly specified) | 16.8 |  | 8 | 177 |  | 50 | 500
COc1cccc2c1C(=O)c1c(O)c3c(c(O)c1C2=O)C[C@@](O)(C(C)O)C[C@@H]3O[C@H]1C[C@H](N2CCC(OC)CC2)[C@H](O)[C@H](C)O1 (stereo partly specified) | 9.5 |  | 64 | 199 |  | 80 | 580
COc1cccc2c1C(=O)c1c(O)c3c(c(O)c1C2=O)C[C@@](O)(C(C)O)C[C@@H]3O[C@H]1C[C@H](N2CCCCC2)[C@H](O)[C@H](C)O1 (stereo partly specified) | 12.9 |  |  | 162 |  | 40 | 620
